Measurements published in ChEMBL document CHEMBL4513216, “Probing the Open Global Health Chemical Diversity Library for Multistage-Active Starting Points for Next-Generation Antimalarials” (ACS Infect Dis, 2020).

Experiment: Toxicity liver stage against HepG2, at 10uM
Type: cell-based
Parameters: test concentration 10 uM, cell line HepG2-A16-CD81EGFP
Conditions: human, HepG2-A16-CD81EGFP cells; read-out: INHIBITION
Method in brief: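 Uninfected HepG2-A16-CD81EGFP cells, 3 × 10^3 per well, 1536-well, plated on prespotted compound at 10 μM final, parasite-free screening media added to match infected plates; puromycin 10 μM positive, DMSO 0.5% negative; run in parallel with 48 h PbLuc assay at 37 °C, 5% CO2; viability by CellTiter-Glo luminescence, normalized to controls.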

## CC(=O)N1CCN2C(=O)N(Cc3ccc(F)cc3)C[C@H]2C1
  cytotoxicity at 10 µM: -4.26%

## O=C(c1ccno1)N1CCN2C(=O)N(Cc3ccc(F)cc3)C[C@H]2C1
  cytotoxicity at 10 µM: -5.96%

## Cc1cccn2c(=O)cc(CSCC(=O)Nc3nnc(C(C)C)s3)nc12
  cytotoxicity at 10 µM: 0.879%

## COc1ccc(NC(=O)C2OC(c3cccs3)=NN2C(C)=O)cc1OC (stereo not given)
  cytotoxicity at 10 µM: -2.19%

## CC(C)c1ccc(C2CC(=O)Nc3c2cnn3C)cc1 (stereo not given)
  cytotoxicity at 10 µM: -2.9%

## O=C(CCc1nc2cccnc2[nH]1)Nc1ccc2c(c1)NC(=O)CO2
  cytotoxicity at 10 µM: -1.94%

## CN(C)CCCNC(=O)C1CC(=O)N(c2n[nH]c3cccc(F)c23)C1 (stereo not given)
  cytotoxicity at 10 µM: -5.92%

## Cc1ccc(CN2CCc3c(C(=O)N(C)C)n[nH]c3C2)o1
  cytotoxicity at 10 µM: 2.14%

## CC(C)CC(=O)N1CCC2(CC1)NC(=O)[C@H]1CN(C(=O)N(C)C)C[C@H]12
  cytotoxicity at 10 µM: -1.74%

## CN(C)CCNC(=O)c1ccc2ccc(N(C)CC3CC3)n2c1
  cytotoxicity at 10 µM: -2.69%

## O=C(N1CCCO1)[C@@]12CCO[C@@H]1CCN(Cc1ccsc1)C2
  cytotoxicity at 10 µM: 1.73%

## CCOCc1ncn2c1CN(S(=O)(=O)c1ccc(F)cc1)CC2
  cytotoxicity at 10 µM: 1.29%

## CCOc1cc2c(cc1C(=O)O)CCC2
  cytotoxicity at 10 µM: -18.6%

## Cc1cc(NC(=O)C(C)Oc2ccc3c(c2)OCO3)no1 (stereo not given)
  cytotoxicity at 10 µM: -5.08%

## Cc1c2ncn(CC(=O)c3ccccc3)c(=O)c2nn1C
  cytotoxicity at 10 µM: -8.58%

## COc1ccccc1CN(C)Cc1ccnc(C2CCCO2)n1 (stereo not given)
  cytotoxicity at 10 µM: 4.65%

## Cc1cnc(-c2nc(C3CCCN(Cc4cccs4)C3)no2)cn1 (stereo not given)
  cytotoxicity at 10 µM: 1.33%

## CCN(CC)C1CCN(C(=O)c2cc(-n3cccn3)ccc2Cl)CC1
  cytotoxicity at 10 µM: 2.87%

## OC1(CN2CCC(Cc3ncccn3)CC2)CCCCC1
  cytotoxicity at 10 µM: 7.69%

## CC(C)N1CCCC1c1nc(N(C)C)ncc1I (stereo not given)
  cytotoxicity at 10 µM: -0.358%

## CCOc1ccc(CN2CCC(c3[nH]ncc3C)C2)cc1CO (stereo not given)
  cytotoxicity at 10 µM: -2.38%

## Cc1noc(C)c1CC(=O)NCC1(O)CCCN(c2ccccn2)C1 (stereo not given)
  cytotoxicity at 10 µM: -2.03%

## COCCNCc1cc2cc(C)cc(C)c2[nH]c1=O
  cytotoxicity at 10 µM: -2.13%

## CNc1cc(C2CN(CC(=O)N(C)C)CCO2)nc(C)n1 (stereo not given)
  cytotoxicity at 10 µM: -14.4%

## Cc1cc(N2CCCC2c2cncc(N(C)C)n2)ncn1 (stereo not given)
  cytotoxicity at 10 µM: -15.2%

## COc1ccccc1CN1CCC(O)(Cn2ccc3ncccc32)CC1
  cytotoxicity at 10 µM: -0.692%

## O=C(c1ccco1)N1CCCC(c2cc(C(F)F)n3ncnc3n2)C1 (stereo not given)
  cytotoxicity at 10 µM: 4.4%

## O=C(Cc1cccc(F)c1F)NS(=O)(=O)c1cncc(Cl)c1
  cytotoxicity at 10 µM: 14.5%

## COc1ccccc1CC(C)N(C)S(C)(=O)=O (stereo not given)
  cytotoxicity at 10 µM: 14%

## COCCCNC(=O)CN(C)C(C)c1nc(C)no1 (stereo not given)
  cytotoxicity at 10 µM: 8.8%

## CN(Cc1ccsc1)C(=O)COC(=O)c1cc(Cl)c[nH]1
  cytotoxicity at 10 µM: -3.73%

## CC(CNS(N)(=O)=O)Oc1cccc(Cl)c1 (stereo not given)
  cytotoxicity at 10 µM: 2.24%

## CC(NS(N)(=O)=O)c1ccc(OCc2ccc(F)cc2)cc1 (stereo not given)
  cytotoxicity at 10 µM: -2.98%

## O=C1NCCCCC1NC(=O)C1(c2cccc(Cl)c2)CC1 (stereo not given)
  cytotoxicity at 10 µM: 2.68%

## OCCCN1CCCC1c1nc(Cc2ccc(F)cc2)no1 (stereo not given)
  cytotoxicity at 10 µM: -4.58%

## CC1CN(C(=O)NCc2ccn(C)c2)CCN1CC(F)(F)F (stereo not given)
  cytotoxicity at 10 µM: -4.32%

## Cc1nc2cc(=O)[nH]n2c(C)c1CC(=O)Nc1cnn(C)c1
  cytotoxicity at 10 µM: 4.58%

## CCS(=O)(=O)Cc1ccn(-c2cccc(F)c2)n1
  cytotoxicity at 10 µM: -0.988%

## CCc1nc(CN(C)CC(=O)NC(C)C)cs1
  cytotoxicity at 10 µM: 1.48%

## O=C(c1cccnc1)N(Cc1ccncc1)C1CC1
  cytotoxicity at 10 µM: 8.32%

## CCCC(C)Sc1nnnn1C1CCOCC1 (stereo not given)
  cytotoxicity at 10 µM: 2.3%

## Cc1cc(C)n(CC2CCCN2CC(=O)Nc2nncs2)n1 (stereo not given)
  cytotoxicity at 10 µM: 12.1%

## Cc1ccc(N2CCCC(NCCCS(C)(=O)=O)C2)nn1 (stereo not given)
  cytotoxicity at 10 µM: 0.833%

## CCc1nc(CN2CCCC(N(C)Cc3nc(C)c(C)o3)C2)no1 (stereo not given)
  cytotoxicity at 10 µM: -16.5%

## Cc1ccc(C(=O)N2CCSCC2)cc1NC(C)C
  cytotoxicity at 10 µM: -3.42%

## Cc1nn(C(C)C)c(C)c1S(=O)(=O)Nc1cccc(C(=O)O)c1
  cytotoxicity at 10 µM: 9.53%

## Nc1nccnc1C(=O)N1CC(OCc2cccc3ccccc23)C1
  cytotoxicity at 10 µM: 7.39%

## Cc1noc(C)c1CNCc1ccccc1N(C)C1CCN(C)CC1
  cytotoxicity at 10 µM: 4.69%

## O=C1CC2(CCSC2)C(=O)N1Cc1ncc(-c2ccccc2)o1 (stereo not given)
  cytotoxicity at 10 µM: 14.4%

## Cc1noc(C)c1CC(=O)OCc1nc(N)c2ccccc2n1
  cytotoxicity at 10 µM: 6.83%

## Cn1cnnc1-c1cncc(NCc2cccc3c2OCO3)c1
  cytotoxicity at 10 µM: 9.15%

## O=C(C(c1ccccc1)N1CCc2cncnc2C1)N1CCCCC1 (stereo not given)
  cytotoxicity at 10 µM: 1.26%

## COCCC(=O)N1CCN(CC2CC2)c2ccccc21
  cytotoxicity at 10 µM: -4.5%

## COc1ccccc1C(C)N1CCN(S(=O)(=O)N(C)C)CC1 (stereo not given)
  cytotoxicity at 10 µM: -8.8%

## NC(=O)NC(CC(=O)N1CCc2sccc2C1)c1cccc(Br)c1 (stereo not given)
  cytotoxicity at 10 µM: 3.43%

## N#Cc1cc(F)c(NCCc2cccnc2)c(F)c1
  cytotoxicity at 10 µM: -68.5%

## CN(Cc1cccc(F)c1)C(=O)c1ccncc1Cl
  cytotoxicity at 10 µM: 10.5%

## Cn1nnc2c1C(COCC1CC1)CN(C(=O)CC1=CCCCC1)C2 (stereo not given)
  cytotoxicity at 10 µM: -99.3%

## Cn1nc(C#N)c2c1CN(C(=O)c1c[nH]cn1)CCC2
  cytotoxicity at 10 µM: -122%

## Cc1nnc([C@H]2C[C@H]3CN(C(=O)Cc4ccc(F)cc4)CC[C@@H]3O2)o1
  cytotoxicity at 10 µM: -104%

## CCS(=O)(=O)N1CCC2(CN(Cc3ccc(C)o3)C2)C1
  cytotoxicity at 10 µM: -109%

## O=c1ccc2c(n1CC1CC1)CCC(NS(=O)(=O)C1CC1)C2 (stereo not given)
  cytotoxicity at 10 µM: -63.9%

## COc1cncc(-n2ccnc2-c2ccc(C(=O)O)s2)c1
  cytotoxicity at 10 µM: 0.571%

## COc1cc(C(=O)N(C)C(C)Cc2cc(C)ccn2)ccn1 (stereo not given)
  cytotoxicity at 10 µM: -9.57%

## COc1ccc([C@@H](C)n2ccnc2-c2cc3n(n2)CCCNC3)cc1
  cytotoxicity at 10 µM: -8.48%

## CC(C)c1nnsc1CNC(=O)C1CCN(C(=O)C2CC2)CC1
  cytotoxicity at 10 µM: -0.439%

## OCC1(Cc2ccc(Cl)cc2)CCN(Cc2ccccc2O)CC1
  cytotoxicity at 10 µM: -137%

## CCN1CC(C(=O)NCc2cccc(SC)c2)CC1=O (stereo not given)
  cytotoxicity at 10 µM: 4.68%

## Cc1nc(N(C)Cc2cccc(O)c2)nc2cc(S(C)(=O)=O)ccc12
  cytotoxicity at 10 µM: -2.54%

## CC(C)C1=NOC(c2nc(-c3cccc(Cl)c3)no2)C1 (stereo not given)
  cytotoxicity at 10 µM: -7.42%

## Cc1ncc2c(c1CNC(=O)C1(C)CC1)CCNC2
  cytotoxicity at 10 µM: -50.3%

## CC(=O)N[C@@H]1CN(C2CCN(c3ccccc3F)CC2)C[C@H]1C(C)C
  cytotoxicity at 10 µM: -14.5%

## CCN1CC2(CCN(C(=O)C(C)Oc3cccc(Cl)c3)CC2)OC1=O (stereo not given)
  cytotoxicity at 10 µM: -4.68%

## Cc1nnsc1C(=O)N1CCN(CC2CC2)[C@@H]2CS(=O)(=O)C[C@@H]21
  cytotoxicity at 10 µM: 0.445%

## COc1cccc2c1OCCCN(c1nc(C)nc3c1CCNCC3)C2
  cytotoxicity at 10 µM: -10.6%

## COc1nc(C)c(C(=O)N2CCc3[nH]nc(Cc4ccccc4)c3C2)s1
  cytotoxicity at 10 µM: -2.53%

## CCN(Cc1noc(C)n1)C(=O)C(c1ccccc1C)N(C)C (stereo not given)
  cytotoxicity at 10 µM: 1.89%

## O=C(Nc1cnc2n1CCCC2)c1cccc(NC(=O)C2CCCC2)c1
  cytotoxicity at 10 µM: -5.09%

## CCc1nnc(CN2CCc3[nH]c(-c4ccc(OC)cc4)nc3C2)o1
  cytotoxicity at 10 µM: -132%

## CC(C)C1CN(C(=O)c2ccc(Cl)cn2)CCCN1CC1CC1 (stereo not given)
  cytotoxicity at 10 µM: 5.15%

## CNc1nc2c(c(C(=O)N3CCCC3)n1)CN(Cc1cc(C)no1)CC2
  cytotoxicity at 10 µM: -103%

## CCN(Cc1ccc(C(C)=O)cc1)CC1CCOCC1
  cytotoxicity at 10 µM: -2.69%

## CCC(Cn1ccnc1)n1cnc2scc(C)c2c1=O (stereo not given)
  cytotoxicity at 10 µM: 10.7%

## CCN(Cc1ccncc1)c1cc(C2CCNCC2)nc(C)n1
  cytotoxicity at 10 µM: 4.34%

## CC(C)NCc1cc2n(n1)CCN(C1CCCCC1)C2
  cytotoxicity at 10 µM: -8.9%

## CCn1ccnc1CN1C[C@@H](NC(=O)C2CC2)[C@H](c2ccc(C)cc2)C1
  cytotoxicity at 10 µM: 2.63%

## CC(Oc1ccc(F)cc1F)C(=O)N1CCC2(CCCO2)CC1 (stereo not given)
  cytotoxicity at 10 µM: 2.24%

## CC(C)(C)c1cc(CN2CCOC(CN)C2)n[nH]1 (stereo not given)
  cytotoxicity at 10 µM: -12.1%

## CN(Cc1ccccc1)C(=O)CCN1C[C@H](C2CC2)[C@@H](N(C)C)C1
  cytotoxicity at 10 µM: -1.21%

## Cn1ccc(C2CCCCN2C(=O)c2cccc(Cn3cccn3)c2)n1 (stereo not given)
  cytotoxicity at 10 µM: 8.04%

## Cc1ncc(CN2CCN(C(=O)C3CCC3)[C@@H]3CS(=O)(=O)C[C@@H]32)cn1
  cytotoxicity at 10 µM: -4.19%

## NS(=O)(=O)Cc1cccc(C(=O)N2CCCC(n3cccn3)C2)c1 (stereo not given)
  cytotoxicity at 10 µM: 1.25%

## O=C(c1cc(C2CC2)[nH]n1)N1CCCC(n2cncn2)C1 (stereo not given)
  cytotoxicity at 10 µM: -6%

## CCn1ccnc1CN1CCN(CC(O)c2ccccc2)CC1 (stereo not given)
  cytotoxicity at 10 µM: -7.41%

## O=C(CCCc1nc2ccccc2[nH]1)N1CCCC(n2cccn2)C1 (stereo not given)
  cytotoxicity at 10 µM: -0.704%

## Cc1cnn(CCNCc2csc(-c3ccc(F)cc3)n2)c1
  cytotoxicity at 10 µM: -8.54%

## Cc1ccc(NC2CCN(C(=O)Cc3csc(C)n3)CC2)nn1
  cytotoxicity at 10 µM: -6.51%

## Cn1cc(CN2CCC3(CCN(c4cnn(C)c4)C3=O)C2)cn1 (stereo not given)
  cytotoxicity at 10 µM: -83.4%

## Cc1ccc(N2CC[C@H]3C[C@H](C(=O)NCc4ccco4)O[C@H]3C2)nn1
  cytotoxicity at 10 µM: -3.03%

## CCN(C)c1ncnc2c1CCN(C(=O)c1ccsc1)CC2
  cytotoxicity at 10 µM: -0.408%

## Cc1ccc(CN2CCCC3(CCCCN3S(C)(=O)=O)C2)s1 (stereo not given)
  cytotoxicity at 10 µM: -115%

## NC(=O)N1C[C@H]2CN(Cc3nccs3)C[C@H]2C1
  cytotoxicity at 10 µM: 2.6%

## CN1CCN(S(=O)(=O)c2ccccc2)Cc2cccnc21
  cytotoxicity at 10 µM: -104%

## Cc1occc1C(=O)N1CCC2(CC1)CN(c1ccccn1)CCO2
  cytotoxicity at 10 µM: -75.6%

## CCS(=O)(=O)N1CCCn2cnc(COc3cccnc3)c2C1
  cytotoxicity at 10 µM: -0.00278%

## COCCN1C(=O)[C@]2(CC[C@@H]3CN(Cc4ccccc4F)C[C@@H]32)N=C1C
  cytotoxicity at 10 µM: -0.0957%

## CC1=N[C@@]2(CC[C@@H]3CN(Cc4cccc(Cl)c4)C[C@@H]32)C(=O)N1CC1CC1
  cytotoxicity at 10 µM: 0.758%

## Cn1cc(N2CC3(CCN(Cc4nccn4C)C3)CC2=O)cn1 (stereo not given)
  cytotoxicity at 10 µM: -72.8%

## O=C(c1cnccn1)N1C[C@@H](OCc2cccnc2)[C@H]2OCCC[C@H]21
  cytotoxicity at 10 µM: -2.78%

## O=C(c1cscn1)N1CCC2(CCN(Cc3nccs3)CC2)C1
  cytotoxicity at 10 µM: -69%
